Data reported in ChEMBL document CHEMBL2029233, “Des-acyl ghrelin fragments and analogues promote survival of pancreatic β-cells and human pancreatic islets and prevent diabetes in streptozotocin-treated rats” (2012).
Active and inactive are the calls of the source.

Columns and labels:
HIT-T15 [1] = assay: Cytoprotective activity in hamster HIT-T15 cells assessed as inhibition of IFN-gamma/TNFalpha/IL1beta-induced cell death after 24 hrs by MTT assay relative to control; format: functional, cell-based; settings: Mesocricetus auratus
How it was run: (§1)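 HIT-T15 cells (5×10^3/well) serum-starved 24 h, then 24 h serum-free with IFN-γ 100 ng/mL, TNF-α 200 ng/mL, IL-1β 10 ng/mL plus peptide (1–100 nM). MTT 1 mg/mL ~1 h, formazan dissolved in DMSO, A570. Reported as percent of cytokine control. Mean ± SE of ≥3 experiments in quadruplicate.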

EPC [2] = assay: Cytoprotective activity in human EPC assessed as decrease in H2O2-induced ROS production after 2 hrs by DCF-DA flow cytometry assay; format: functional
How it was run: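 Human EPCs from peripheral blood mononuclear cells, cultured 21 days on collagen I in EGM-2. ROS measured by flow cytometry using DCF-DA (0.5 μM final) after 2 h of treatment. H₂O₂ 150 μM as positive control.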

HIT-T15 [3] = assay: Antiapoptotic activity in hamster HIT-T15 cells assessed as reduction in IFN-gamma/TNFalpha/IL1beta-induced apoptosis at 100 nM after 24 hrs by Hoechst staining relative to control; format: functional, cell-based; settings: Mesocricetus auratus
How it was run: (§2)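 HIT-T15 cells serum-starved 24 h, then 24 h in serum-free medium with IFN-γ 100 ng/mL, TNF-α 200 ng/mL, IL-1β 10 ng/mL plus peptide. Cells pooled with floating cells, formaldehyde-fixed, ethanol-stored, stained with 10 μg/mL Hoechst 33258. Condensed/fragmented nuclei counted, 500 nuclei in duplicate, n = 3. Reported as percent apoptotic cells.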

Rattus norvegicus [4] = assay: Antidiabetic activity in neonatal Sprague-Dawley rat assessed as decrease in STZ-induced plasma glucose level at 30 nmol/kg, sc administered from day 2 to day 9 post STZ-challenge measured after 70 days by colorimetry relative to control; format: functional, organism-based
How it was run: (§3)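 Neonatal rats given STZ 100 mg/kg ip in citrate buffer (pH 4.5) on day 1 of birth, then peptide 30 or 100 nmol/kg sc twice daily, days 2–8. Controls received citrate buffer. Killed at day 70. Glucose measured colorimetrically in nonfasted plasma. Plasma and pancreatic (80 mg) insulin measured by RIA. n = 11–21 per group.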

Rattus norvegicus [5] = assay: Antidiabetic activity in neonatal Sprague-Dawley rat assessed as inhibition of STZ-induced decrease in plasma insulin level at 30 nmol/kg, sc administered from day 2 to day 9 post STZ-challenge measured after 70 days by RIA relative to control; format: functional, organism-based; how it was run: as §3
Rattus norvegicus [6] = assay: Antidiabetic activity in neonatal Sprague-Dawley rat assessed as inhibition of STZ-induced mortality at 30 nmol/kg, sc administered on day 2 post STZ-challenge measured on day 9 (reference value: 52%); format: functional; design: scale not given: the % may be the effect or the level left
Rattus norvegicus [7] = assay: Antidiabetic activity in neonatal Sprague-Dawley rat assessed as inhibition of STZ-induced decrease in plasma insulin level at 100 nmol/kg, […] post STZ-challenge measured after 70 days by RIA by relative to control; format: functional, organism-based
Pancreatic islet [8] = assay: Cytoprotective activity in human pancreatic islet cells assessed as inhibition of IFN-gamma/TNFalpha/IL1beta-induced cell death at 10 to 100 nM after 72 hrs by MTT assay relative to control; format: functional
How it was run: (§4)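 Human donor islets (>70% purity, 25/well) held 72 h in serum-free medium with peptide, alone or with IFN-γ/TNF-α/IL-1β at 5 ng/mL each. Viability by MTT (1 mg/mL ~1 h, DMSO, 570 nm). Mean ± SE of ≥3 experiments in quadruplicate.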

HIT-T15 [9] = assay: Cytoprotective activity in hamster HIT-T15 cells assessed as inhibition of IFN-gamma/TNFalpha/IL1beta-induced cell death at 1 to 100 nM after 24 hrs by MTT assay relative to control; format: functional, cell-based; settings: Mesocricetus auratus; how it was run: as §1
HIT-T15 [10] = assay: Cytoprotective activity in hamster HIT-T15 cells assessed as inhibition of serum starvation-induced cell death after 24 hrs by MTT assay relative to control; format: functional, cell-based; settings: Mesocricetus auratus
How it was run: (§5)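 Viability by MTT in HIT-T15 cells seeded at 5×10^3/well, serum-starved 24 h, then 24 h more in serum-free medium with peptide (1–100 nM). MTT 1 mg/mL ~1 h, DMSO solubilization, absorbance 570 nm. Expressed as percent of serum-free control. Mean ± SE, ≥3 experiments in quadruplicate.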

Rattus norvegicus [11] = assay: Antidiabetic activity in neonatal Sprague-Dawley rat assessed as inhibition of STZ-induced mortality at 100 nmol/kg, sc administered on day 2 post STZ-challenge measured on day 9 (reference value: 52%); format: functional; design: scale not given: the % may be the effect or the level left
EPC [12] = assay: Cytoprotective activity in human EPC assessed as decrease in H2O2-induced senescence associated beta-galactosidase positive cells at 10 uM after 24 hrs; format: functional
How it was run: (§6)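 EPCs given test peptides (1 μM or 10 μM) with or without H₂O₂ for 24 h. Cells then fixed in 2% paraformaldehyde for 3 min and stained 24 h at 37 °C with X-gal solution. SA-β-gal-positive cells counted out of 100 at 20× by three investigators.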

Pancreatic islet [13] = assay: Cytoprotective activity in human pancreatic islet cells assessed as inhibition of serum starvation-induced cell death at 10 to 100 nM after 72 hrs by MTT assay relative to control; format: functional; how it was run: as §4
Rattus norvegicus [14] = assay: Antidiabetic activity in neonatal Sprague-Dawley rat assessed as inhibition of STZ-induced decrease in pancreatic insulin level at 30 nmol/kg, […] measured after 70 days by RIA relative to control; format: functional, organism-based
HIT-T15 [15] = assay: Cytoprotective activity in hamster HIT-T15 cells assessed as inhibition of serum starvation-induced cell death at 1 to 100 nM after 24 hrs by MTT assay relative to control; format: functional, cell-based; settings: Mesocricetus auratus; how it was run: as §5
HIT-T15 [16] = assay: Antiapoptotic activity in hamster HIT-T15 cells assessed as reduction in IFN-gamma/TNFalpha/IL1beta-induced apoptosis at 10 nM after 24 hrs by Hoechst staining relative to control; format: functional, cell-based; settings: Mesocricetus auratus; how it was run: as §2
[17] = molecular target: Ras-related C3 botulinum toxin substrate 1 (Homo sapiens) (UniProt P63000); assay: Inhibition of Rac1 activation
Rattus norvegicus [18] = assay: Antidiabetic activity in neonatal Sprague-Dawley rat assessed as decrease in STZ-induced plasma glucose level at 100 nmol/kg, sc administered from day 2 to day 9 post STZ-challenge measured after 70 days by colorimetry by relative to control; format: functional, organism-based; how it was run: as §3
Rattus norvegicus [19] = assay: Antidiabetic activity in neonatal Sprague-Dawley rat assessed as inhibition of STZ-induced decrease in pancreatic insulin level at 100 nmol/kg, sc administered from day 2 to day 9 post STZ-challenge measured after 70 days by RIA by relative to control; format: functional, organism-based; how it was run: as §3
HIT-T15 [20] = assay: Antiapoptotic activity in hamster HIT-T15 cells assessed as reduction in IFN-gamma/TNFalpha/IL1beta-induced apoptosis at 1 nM after 24 hrs by Hoechst staining relative to control; format: functional, cell-based; settings: Mesocricetus auratus; how it was run: as §2
Pancreatic islet [21] = assay: Cytoprotective activity in human pancreatic islet cells assessed as inhibition of serum starvation-induced cell death at 100 nM after 24 hrs by MTT assay relative to control; format: functional
How it was run: (§7)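 Human donor islets (purity >70%, 25/well) serum-starved 24 h, then 24 h serum-free with peptide (1–100 nM), alone or with IFN-γ 100 ng/mL, TNF-α 200 ng/mL, IL-1β 10 ng/mL. MTT 1 mg/mL ~1 h, DMSO, A570. Percent of serum-free or cytokine control. ≥3 experiments in quadruplicate.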

Pancreatic islet [22] = assay: Cytoprotective activity in human pancreatic islet cells assessed as inhibition of IFN-gamma/TNFalpha/IL1beta-induced cell death at 100 nM after 24 hrs by MTT assay relative to control; format: functional; how it was run: as §7
Pancreatic islet [23] = assay: Cytoprotective activity in human pancreatic islet cells assessed as inhibition of IFN-gamma/TNFalpha/IL1beta-induced cell death at 1 nM after 24 hrs by MTT assay relative to control; format: functional; how it was run: as §7
Pancreatic islet [24] = assay: Cytoprotective activity in human pancreatic islet cells assessed as inhibition of serum starvation-induced cell death at 1 nM after 24 hrs by MTT assay relative to control; format: functional; how it was run: as §7
EPC [25] = assay: Cytoprotective activity in human EPC assessed as decrease in H2O2-induced senescence associated beta-galactosidase positive cells at 1 uM after 24 hrs; format: functional; how it was run: as §6
Pancreatic islet [26] = assay: Cytoprotective activity in human pancreatic islet cells assessed as inhibition of serum starvation-induced cell death at 10 nM after 24 hrs by MTT assay relative to control; format: functional; how it was run: as §7
Pancreatic islet [27] = assay: Cytoprotective activity in human pancreatic islet cells assessed as inhibition of IFN-gamma/TNFalpha/IL1beta-induced cell death at 10 nM after 24 hrs by MTT assay relative to control; format: functional; how it was run: as §7

CC(C)[C@H](NC(=O)[C@H](CCCNC(=N)N)NC(=O)[C@H](CCC(N)=O)NC(=O)[C@H](Cc1cnc[nH]1)NC(=O)[C@H](CCC(=O)O)NC(=O)[C@@H]1CCCN1C(=O)[C@@H](N)CO)C(=O)N[C@@H](CCC(N)=O)C(N)=O
active: Activity (HIT-T15 [1]) Dose-dependent effect | Activity (EPC [2]) | Activity (HIT-T15 [3]) | Activity (Rattus norvegicus [4]) | Activity (Rattus norvegicus [5]) | Activity (Rattus norvegicus [7]) | Activity (Pancreatic islet [8]) | Activity (HIT-T15 [9]) | Activity (HIT-T15 [10]) Dose-dependent effect | Activity (EPC [12]) | Activity (Pancreatic islet [13]) | Activity (Rattus norvegicus [14]) | Activity (HIT-T15 [15]) | Activity (HIT-T15 [16]) | inhibition [17] | Activity (Rattus norvegicus [18]) | Activity (Rattus norvegicus [19]) | Activity (HIT-T15 [20])
71%: Activity (Rattus norvegicus [6])
89%: Activity (Rattus norvegicus [11])

CC(C)C[C@H](NC(=O)[C@H](CCCCN)NC(=O)[C@H](C)NC(=O)[C@@H]1CCCN1C(=O)[C@@H]1CCCN1C(=O)[C@H](CCCCN)NC(=O)[C@H](CCCCN)NC(=O)[C@H](CO)NC(=O)[C@H](CCC(=O)O)NC(=O)[C@H](CCCCN)NC(=O)[C@H](CCCNC(=N)N)NC(=O)[C@H](CCC(N)=O)NC(=O)[C@H](CCC(N)=O)NC(=O)[C@@H](NC(=O)[C@H](CCCNC(=N)N)NC(=O)[C@H](CCC(N)=O)NC(=O)[C@H](Cc1cnc[nH]1)NC(=O)[C@H](CCC(=O)O)NC(=O)[C@@H]1CCCN1C(=O)[C@H](CO)NC(=O)[C@H](CC(C)C)NC(=O)[C@H](Cc1ccccc1)NC(=O)[C@H](CO)NC(=O)[C@H](CO)NC(=O)CN)C(C)C)C(=O)N[C@@H](CCC(N)=O)C(=O)N1CCC[C@H]1C(=O)N[C@@H](CCCNC(=N)N)C(=O)O
inactive: Activity (Pancreatic islet [24])
72%: Activity (Rattus norvegicus [6])
active: Activity (HIT-T15 [1]) Dose-dependent effect | Activity (Pancreatic islet [21]) | Activity (EPC [2]) | Activity (Pancreatic islet [22]) | Activity (HIT-T15 [3]) | Activity (Rattus norvegicus [4]) | Activity (Rattus norvegicus [5]) | Activity (Pancreatic islet [23]) | Activity (Pancreatic islet [8]) | Activity (HIT-T15 [9]) | Activity (HIT-T15 [10]) Dose-dependent effect | Activity (EPC [25]) | Activity (Pancreatic islet [26]) | Activity (Pancreatic islet [13]) | Activity (Rattus norvegicus [14]) | Activity (HIT-T15 [15]) | Activity (Pancreatic islet [27]) | Activity (HIT-T15 [16]) | Activity (HIT-T15 [20])
